Experimental data from publication PMC7983942 (Clinical Pharmacology and Therapeutics, 2020).
Substitutions are numbered along the chain they refer to.

Experiments:
Type in all cases: in vitro ADME
OCT1 = target: T1, OCT1 (Homo sapiens, UniProt O15245); assay: Uptake into transporter-transfected vs wild-type HEK293 cells; conditions: metformin 20 µM, two to four minutes
T1 sequence (O15245 1-554): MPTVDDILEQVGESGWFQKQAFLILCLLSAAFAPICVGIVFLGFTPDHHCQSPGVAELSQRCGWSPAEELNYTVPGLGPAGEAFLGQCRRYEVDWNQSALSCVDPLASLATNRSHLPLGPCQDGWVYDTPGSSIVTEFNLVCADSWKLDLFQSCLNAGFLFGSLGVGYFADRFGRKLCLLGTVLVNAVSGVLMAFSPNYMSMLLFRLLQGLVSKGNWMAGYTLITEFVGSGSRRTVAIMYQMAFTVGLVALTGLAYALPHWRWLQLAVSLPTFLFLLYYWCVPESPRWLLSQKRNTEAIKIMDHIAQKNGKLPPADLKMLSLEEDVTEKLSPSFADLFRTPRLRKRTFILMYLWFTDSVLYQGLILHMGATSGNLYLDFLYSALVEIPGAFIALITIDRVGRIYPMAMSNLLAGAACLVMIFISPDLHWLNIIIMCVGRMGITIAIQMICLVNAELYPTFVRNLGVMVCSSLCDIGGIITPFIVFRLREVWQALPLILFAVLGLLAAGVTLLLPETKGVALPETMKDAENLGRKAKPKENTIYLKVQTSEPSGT
In short: (§1)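 Transfected HEK293 lines were OAT2 and OCT1, each run against wild-type cells, seeded on poly-D-lysine plates. Culture was 48 h at 37°C in DMEM with 10% FBS plus 1% gentamycin, 1% sodium pyruvate and 50 µg/mL hygromycin B. Probes were cyclic GMP 0.5 µM (OAT2) and metformin 20 µM (OCT1), over 2–4 min; test compound was 1 µM for 2 min. After four ice-cold washes and methanol lysis, the uptake ratio versus wild-type and the ratio of ratios were derived; n=3 in one experiment.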

OATP1B1*14 = target: T2, OATP1B1*14 (Homo sapiens, UniProt Q9Y6L6, N130D/P155T); assay: Uptake into OATP1B1 variant-transfected vs wild-type HEK293 cells; conditions: substrate 1 µM; for Uptake ratio as percentage of OATP1B1*14 in the same experiment: OATP1B1*14 (reference); for Uptake ratio (vs. wild‐type HEK293 cells): OATP1B1*14, 2 minutes
T2 sequence (Q9Y6L6 1-691 N130D/P155T): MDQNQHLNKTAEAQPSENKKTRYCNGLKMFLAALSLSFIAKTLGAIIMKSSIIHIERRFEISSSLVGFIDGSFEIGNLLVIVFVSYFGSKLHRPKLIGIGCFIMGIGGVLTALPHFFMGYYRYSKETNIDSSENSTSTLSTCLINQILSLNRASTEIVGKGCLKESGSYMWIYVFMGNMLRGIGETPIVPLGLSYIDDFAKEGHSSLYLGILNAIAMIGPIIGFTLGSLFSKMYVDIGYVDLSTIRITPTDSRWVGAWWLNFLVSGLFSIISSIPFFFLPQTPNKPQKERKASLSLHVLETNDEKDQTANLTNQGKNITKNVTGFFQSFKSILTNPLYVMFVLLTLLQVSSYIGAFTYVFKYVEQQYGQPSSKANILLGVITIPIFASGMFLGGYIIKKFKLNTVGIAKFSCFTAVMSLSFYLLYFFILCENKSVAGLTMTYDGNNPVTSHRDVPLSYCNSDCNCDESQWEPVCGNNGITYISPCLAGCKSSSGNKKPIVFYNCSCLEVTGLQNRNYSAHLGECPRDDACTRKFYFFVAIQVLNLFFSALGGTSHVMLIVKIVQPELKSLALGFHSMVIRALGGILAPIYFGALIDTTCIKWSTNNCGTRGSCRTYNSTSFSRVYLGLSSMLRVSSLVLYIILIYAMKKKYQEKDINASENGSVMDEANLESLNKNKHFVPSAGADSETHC

OATP1B1*1A = target: T3, OATP1B1*1A (Homo sapiens, UniProt Q9Y6L6); assay: Uptake into transporter-transfected vs wild-type HEK293 cells; conditions: experiment 3, substrate 1 µM, 2 minutes
T3 sequence (Q9Y6L6 1-691): T2 sequence (Q9Y6L6 1-691 N130D/P155T) with D130N, T155P
In short: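 HEK293 cells stably transfected with OATP1B1*1A, OATP1B3 or OATP2B1, plus wild-type cells, were seeded on poly-D-lysine plates. Culture was 48 h at 37°C in DMEM with 10% FBS, pyruvate, nonessential amino acids and GlutaMAX. Test compound was 1 µM for 2 min; rosuvastatin probe was 1 µM over 2–4 min. Cells were washed four times in ice-cold buffer and lysed in methanol with internal standard. Readouts were uptake ratio versus wild-type and glucuronide/probe ratio of ratios; mean ± SD, n=3 in one experiment.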

OATP1B1*15 = target: T4, OATP1B1*15 (Homo sapiens, UniProt Q9Y6L6, N130D/V174A); assay: Uptake into OATP1B1 variant-transfected vs wild-type HEK293 cells; conditions: for Uptake ratio (vs. wild‐type HEK293 cells): 2 minutes
T4 sequence (Q9Y6L6 1-691 N130D/V174A): T2 sequence (Q9Y6L6 1-691 N130D/P155T) with T155P, V174A
In short: (§2)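 HEK293 cells stably expressing an OATP1B1 variant, alongside wild-type HEK293, were seeded at 0.5–1.2 × 10⁵ cells/well on poly-D-lysine plates. They grew 48 h at 37°C and 5% CO₂ in DMEM with 10% FBS, 1% pyruvate, nonessential amino acids and GlutaMAX. Substrate was 1 µM (0.5 µM where footnoted) for 2 min, then four ice-cold buffer washes and methanol lysis with internal standard. Uptake ratio (transfected/wild-type) is expressed as % of OATP1B1*14 in the same experiment; n=3 determinations.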

OATP1B1*5 = target: T5, OATP1B1*5 (Homo sapiens, UniProt Q9Y6L6, V174A); assay: as above; conditions: for Uptake ratio (vs. wild‐type HEK293 cells): 2 minutes
T5 sequence (Q9Y6L6 1-691 V174A): T2 sequence (Q9Y6L6 1-691 N130D/P155T) with D130N, T155P, V174A
In short: as §2

OAT2 = target: T6, OAT2 (Homo sapiens, UniProt Q9Y694); assay: Uptake into transporter-transfected vs wild-type HEK293 cells; conditions: cyclic guanosine monophosphate 0.5 µM, two to four minutes
T6 sequence (Q9Y694 1-548): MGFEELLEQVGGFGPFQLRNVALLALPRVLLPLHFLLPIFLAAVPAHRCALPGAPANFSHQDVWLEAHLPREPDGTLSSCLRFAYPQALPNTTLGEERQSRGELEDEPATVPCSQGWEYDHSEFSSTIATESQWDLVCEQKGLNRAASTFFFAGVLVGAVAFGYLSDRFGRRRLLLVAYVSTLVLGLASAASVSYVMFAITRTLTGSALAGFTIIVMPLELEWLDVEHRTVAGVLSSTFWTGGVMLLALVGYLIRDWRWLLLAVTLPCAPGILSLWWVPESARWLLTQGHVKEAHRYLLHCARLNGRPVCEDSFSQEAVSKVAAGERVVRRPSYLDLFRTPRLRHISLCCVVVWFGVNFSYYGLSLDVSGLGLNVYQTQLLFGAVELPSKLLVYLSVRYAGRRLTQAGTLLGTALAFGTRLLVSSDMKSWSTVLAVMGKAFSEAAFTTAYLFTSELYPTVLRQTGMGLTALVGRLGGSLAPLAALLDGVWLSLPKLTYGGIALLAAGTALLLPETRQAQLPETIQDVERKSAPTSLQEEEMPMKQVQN
In short: as §1

Compound: CN(C)C(=N)N=C(N)N [metformin]
- Uptake ratio (vs. wild‐type HEK293 cells), probe (OCT1): 15.4 ± 1.06

Compound: CC(C)n1c(/C=C/C(O)CC(O)CC(=O)O)c(-c2ccc(F)cc2)c2ccccc21 (stereo not shown) [Fluvastatin, fluvastatin]
- Uptake ratio as percentage of OATP1B1*14 in the same experiment (OATP1B1*14; experiment 1): 100%
- Uptake ratio as percentage of OATP1B1*14 in the same experiment (OATP1B1*14; experiment 2): 100%
- Uptake ratio (vs. wild‐type HEK293 cells) (OATP1B1*14; experiment 1): 3.2 ± 0.1
- Uptake ratio (vs. wild‐type HEK293 cells) (OATP1B1*14; experiment 2): 3.1 ± 0.1
- Uptake ratio (vs. wild‐type HEK293 cells) (OATP1B1*14; experiment 3): 4.4 ± 0.1
- Uptake ratio (vs. wild‐type HEK293 cells) (OATP1B1*1A): 2.7 ± 0.1
- Uptake ratio as percentage of OATP1B1*14 in the same experiment (OATP1B1*15; experiment 1, substrate 1 µM): 47%
- Uptake ratio (vs. wild‐type HEK293 cells) (OATP1B1*15; experiment 1, substrate 1 µM): 1.5 ± 0.1
- Uptake ratio as percentage of OATP1B1*14 in the same experiment (OATP1B1*15; experiment 2, substrate 1 µM): 48%
- Uptake ratio (vs. wild‐type HEK293 cells) (OATP1B1*15; experiment 2, substrate 1 µM): 1.5 ± 0.1
- Uptake ratio as percentage of OATP1B1*14 in the same experiment (OATP1B1*5; experiment 1, substrate 1 µM): 56%
- Uptake ratio (vs. wild‐type HEK293 cells) (OATP1B1*5; experiment 1, substrate 1 µM): 1.8 ± 0.2
- Uptake ratio as percentage of OATP1B1*14 in the same experiment (OATP1B1*5; experiment 2, substrate 1 µM): 61%
- Uptake ratio (vs. wild‐type HEK293 cells) (OATP1B1*5; experiment 2, substrate 1 µM): 1.9 ± 0.1

Compound: Nc1nc2c(ncn2[C@@H]2O[C@@H]3COP(=O)(O)O[C@H]3[C@H]2O)c(=O)[nH]1 [cyclic guanosine monophosphate]
- Uptake ratio (vs. wild‐type HEK293 cells), probe (OAT2): 23.6 ± 0.58
